Legend:
[1] = Antiproliferative activity against human Bel7402 cells assessed as inhibition of cell proliferation incubated for 48 hrs by CCK8 assay; assay type: functional, cell-based; conditions: Bel-7402, 48 h
Procedure, shortened: (§1)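 Human A549 lung, Hela cervical, Bel-7402 hepatocellular and MCF-7 breast cancer cells, plus mouse embryo fibroblast NIH3T3, tested for anti-proliferative activity by CCK-8 assay. For the matrine combination tests, the chalcone and matrine were used at a 1:1 molar ratio; values given as IC50.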

HeLa = experiment: Antiproliferative activity against human HeLa cells assessed as inhibition of cell proliferation incubated for 48 hrs by CCK8 assay; assay type: functional, cell-based; procedure, shortened: as §1
A549 = experiment: Antiproliferative activity against human A549 cells assessed as inhibition of cell proliferation incubated for 48 hrs by CCK8 assay; assay type: functional, cell-based; conditions: A549, 48 h; procedure, shortened: as §1
[2] = Antiproliferative activity against mouse NIH/3T3 cells assessed as inhibition of cell proliferation incubated for 48 hrs by CCK8 assay; assay type: cell-based; conditions: NIH3T3, 48 h; procedure, shortened: as §1
MCF7 = experiment: Antiproliferative activity against human MCF7 cells assessed as inhibition of cell proliferation incubated for 48 hrs by CCK8 assay; assay type: functional, cell-based; conditions: MCF7, 48 h; procedure, shortened: as §1

SMILES	IC50 [1] [µM]	IC50 (HeLa) [µM]	IC50 (A549) [µM]	IC50 [2] [µM]	IC50 (MCF7) [µM]
O=C(/C=C/c1ccccc1)c1ccc(OCc2cn([C@H]3CC(=O)N4C[C@@H]5CCCN6CCC[C@@H]([C@H]56)[C@H]4C3)nn2)cc1O	17.3	17.3	16.8	> 100	12
O=c1[nH]cc(F)c(=O)[nH]1 [FLUOROURACIL]	19.9	8.93	40.4	22.4	9.56
O=C(/C=C/c1ccccc1)c1ccc(OCc2cn([C@H]3CC(=O)N4C[C@@H]5CCCN6CCC[C@@H]([C@H]56)[C@H]4C3)nn2)cc1	20.7	25.4	32.2	19.4	17.2
COc1ccc(/C=C/C(=O)c2ccc(OCc3cn([C@H]4CC(=O)N5C[C@@H]6CCCN7CCC[C@@H]([C@H]67)[C@H]5C4)nn3)cc2)cc1		> 50	> 50	23.1	
O=C(/C=C/c1ccc(F)cc1)c1ccc(OCc2cn([C@H]3CC(=O)N4C[C@@H]5CCCN6CCC[C@@H]([C@H]56)[C@H]4C3)nn2)cc1O	9.02	19.8	18.3	36.1	5.71
CC(C)(C)c1ccc(/C=C/C(=O)c2ccc(OCc3cn([C@H]4CC(=O)N5C[C@@H]6CCCN7CCC[C@@H]([C@H]67)[C@H]5C4)nn3)cc2O)cc1		36.3	36.5	20.4	
C#CCOc1ccc(C(=O)/C=C/c2cccc(Cl)c2)c(O)c1		> 50	> 50	79.5	> 50
C#CCOc1ccc(C(=O)/C=C/c2ccc(Cl)c(Cl)c2)c(O)c1		> 50	> 50	94.7	> 50
O=C(/C=C/c1ccc(F)cc1)c1ccc(OCc2cn([C@H]3CC(=O)N4C[C@@H]5CCCN6CCC[C@@H]([C@H]56)[C@H]4C3)nn2)cc1	22.2	18.7	18.7	39.8	26.9
O=C(/C=C/c1ccc(Cl)cc1)c1ccc(OCc2cn([C@H]3CC(=O)N4C[C@@H]5CCCN6CCC[C@@H]([C@H]56)[C@H]4C3)nn2)cc1O	14.7	10.7	15.6	75.2	12.7
C#CCOc1ccc(C(=O)/C=C/c2ccccc2)cc1		> 50	> 50	72.9	> 50
O=C(/C=C/c1ccc(Br)cc1)c1ccc(OCc2cn([C@H]3CC(=O)N4C[C@@H]5CCCN6CCC[C@@H]([C@H]56)[C@H]4C3)nn2)cc1	22.7	17.1	24.5	30.9	22.7
CC(=O)c1ccc(OCc2cn([C@H]3CC(=O)N4C[C@@H]5CCCN6CCC[C@@H]([C@H]56)[C@H]4C3)nn2)cc1	> 50	> 50	> 50	42.9	> 50
O=C(/C=C/c1ccccc1Cl)c1ccc(OCc2cn([C@H]3CC(=O)N4C[C@@H]5CCCN6CCC[C@@H]([C@H]56)[C@H]4C3)nn2)cc1	21.8	13.5	14.2	88	23.8
Cc1ccc(/C=C/C(=O)c2ccc(OCc3cn([C@H]4CC(=O)N5C[C@@H]6CCCN7CCC[C@@H]([C@H]67)[C@H]5C4)nn3)cc2)cc1	35.6	19.9	32.4	14.8	26.8
COc1ccc(/C=C/C(=O)c2ccc(OCc3cn([C@H]4CC(=O)N5C[C@@H]6CCCN7CCC[C@@H]([C@H]67)[C@H]5C4)nn3)cc2)cc1OC		> 50	> 50	41.1	
O=C(/C=C/c1cccc(Cl)c1)c1ccc(OCc2cn([C@H]3CC(=O)N4C[C@@H]5CCCN6CCC[C@@H]([C@H]56)[C@H]4C3)nn2)cc1	13.7	15.2	11.9	38.1	10.2
O=C(/C=C/c1ccc(Cl)c(Cl)c1)c1ccc(OCc2cn([C@H]3CC(=O)N4C[C@@H]5CCCN6CCC[C@@H]([C@H]56)[C@H]4C3)nn2)cc1O	12.4	6.63	8.08	48.3	7.03
O=C(/C=C/c1cccc(C(F)(F)F)c1)c1ccc(OCc2cn([C@H]3CC(=O)N4C[C@@H]5CCCN6CCC[C@@H]([C@H]56)[C@H]4C3)nn2)cc1O	12.1	12.7	8.18	34.8	8.87
COc1cc(/C=C/C(=O)c2ccc(OCc3cn([C@H]4CC(=O)N5C[C@@H]6CCCN7CCC[C@@H]([C@H]67)[C@H]5C4)nn3)cc2O)cc(OC)c1OC		> 50	> 50	15.2	
Cc1ccc(/C=C/C(=O)c2ccc(OCc3cn([C@H]4CC(=O)N5C[C@@H]6CCCN7CCC[C@@H]([C@H]67)[C@H]5C4)nn3)cc2O)cc1		> 50	> 50	20.9	
COc1ccc(/C=C/C(=O)c2ccc(OCc3cn([C@H]4CC(=O)N5C[C@@H]6CCCN7CCC[C@@H]([C@H]67)[C@H]5C4)nn3)cc2O)cc1	> 50	> 50	> 50	29.6	> 50
O=C(/C=C/c1ccc(OC(F)F)cc1)c1ccc(OCc2cn([C@H]3CC(=O)N4C[C@@H]5CCCN6CCC[C@@H]([C@H]56)[C@H]4C3)nn2)cc1		> 50	> 50	27.3	
C#CCOc1ccc(C(=O)/C=C/c2ccc(Cl)c(Cl)c2)cc1		> 50	> 50	61.8	> 50
COc1ccc(/C=C/C(=O)c2ccc(OCc3cn([C@H]4CC(=O)N5C[C@@H]6CCCN7CCC[C@@H]([C@H]67)[C@H]5C4)nn3)cc2O)cc1OC		> 50	> 50	13.3	
O=C(/C=C/c1ccc(Cl)cc1)c1ccc(OCc2cn([C@H]3CC(=O)N4C[C@@H]5CCCN6CCC[C@@H]([C@H]56)[C@H]4C3)nn2)cc1	21.2	19.3	18.9	31.3	14.3
CC(=O)c1ccc(OCc2cn([C@H]3CC(=O)N4C[C@@H]5CCCN6CCC[C@@H]([C@H]56)[C@H]4C3)nn2)cc1O	> 50	> 50	> 50	61.8	> 50
O=C(/C=C/c1ccc(Cl)c(Cl)c1)c1ccc(OCc2cn([C@H]3CC(=O)N4C[C@@H]5CCCN6CCC[C@@H]([C@H]56)[C@H]4C3)nn2)cc1	11.9	11.4	8.72	19.4	13.3
